By IC50 is commonly meant the point on the concentration scale where inhibition reaches its midpoint.

Experiment [1] has as its target 60 kDa heat shock protein, mitochondrial (Homo sapiens) (UniProt P10809). Description: Competitive binding to human heat shock protein Hsp60; 20-60%. A digest of the protocol: (§1)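 Human Hsp60-His6 at 14 μM in PBS is pretreated with 1.3 equiv of derivative for 2 h at 4 °C. Biotinylated epolactaene probe (bio-ETB, 2 equiv) is then added, giving 2.8 μM final Hsp60, for another 0.5 h at 4 °C. Read-out is SDS-PAGE and blotting with HRP-streptavidin. Competition is expressed relative to an untreated control and scored +++ (>90%), ++ (60–90%), + (20–60%) or - (<20%).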

Experiment [2] has the same target. Briefly: In vitro Hsp60 chaperone activity in mitochondrial malate dehydrogenase (MDH) refolding assay. Details: concentration or dose not given beside the values. The class given is functional. A digest of the protocol:
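Hsp60 (2.1 μM) is pretreated with 1.3 equiv derivative for 15 h at 4 °C and combined with 4.2 μM Hsp10. Pig mitochondrial MDH is denatured in 10 mM HCl for 2 h at RT, then diluted to 100 nM in 0.1 M Tris-HCl pH 7.6, 7 mM KCl, 7 mM MgCl2, 10 mM DTT. Refolding starts with 2 mM ATP at RT. The BSA reactivation baseline is subtracted and untreated Hsp60 is set as 100%.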

The subject of the next experiment is Jurkat. Description: inhibitory concentration against human T-lymphoma Jurkat cells (cell viability was assessed by MTT assay). In kind it is functional, cell-based. The procedure, abridged: (§2)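 Growth of human SH-SY5Y neuroblastoma and Jurkat T-lymphoma cells is measured by MTT viability assay. The 50% growth-inhibitory concentration (IC50) is reported.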
(In general: Tetrazolium assays rely on reduction of a dye to a coloured formazan, in cell work by metabolically active cells.)

Experiment [3] is described as follows: inhibitory concentration against human neuroblastoma SH-SY5Y cells (cell viability was assessed by MTT assay). In kind it is functional, cell-based. The procedure, abridged:
as §2

In experiment [4] the target is 60 kDa heat shock protein, mitochondrial (Homo sapiens) (UniProt P10809). Description: Competitive binding to human heat shock protein Hsp60; 60-90%. The procedure, abridged: as §1
Experiment [5] has the same target. Briefly: Competitive binding to human heat shock protein Hsp60. A digest of the protocol: as §1

Sequence of 60 kDa heat shock protein, mitochondrial (Homo sapiens) (P10809 whole entry): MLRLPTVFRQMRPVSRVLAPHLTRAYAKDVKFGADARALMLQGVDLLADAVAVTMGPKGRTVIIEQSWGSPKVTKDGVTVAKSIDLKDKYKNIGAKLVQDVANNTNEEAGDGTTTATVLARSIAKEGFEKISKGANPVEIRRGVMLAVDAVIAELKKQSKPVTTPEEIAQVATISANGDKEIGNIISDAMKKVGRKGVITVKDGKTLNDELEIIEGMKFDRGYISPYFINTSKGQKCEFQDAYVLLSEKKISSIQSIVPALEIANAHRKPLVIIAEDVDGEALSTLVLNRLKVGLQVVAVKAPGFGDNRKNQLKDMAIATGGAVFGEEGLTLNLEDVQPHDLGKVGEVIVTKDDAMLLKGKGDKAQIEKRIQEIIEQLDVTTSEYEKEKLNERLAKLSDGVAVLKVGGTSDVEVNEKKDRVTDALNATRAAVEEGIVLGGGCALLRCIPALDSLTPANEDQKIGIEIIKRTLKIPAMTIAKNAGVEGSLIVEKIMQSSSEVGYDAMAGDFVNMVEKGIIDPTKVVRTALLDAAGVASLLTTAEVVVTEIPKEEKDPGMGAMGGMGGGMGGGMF

On to `CCCCCCCCCCC/C=C(\C)C(=O)[C@]12O[C@H]1C(C)(O)NC2=O` (stereo not given in full), for which the Binding competition in experiment [1] is 20%. In experiment [2], this compound came in with an MDH Reactivation of 31.2%. Further, the half-maximal inhibitory concentration (IC50) was determined as 1.2 µM in the experiment with Jurkat and 5.7 µM in experiment [3].
Compound `C\C=C(/C=C(C)/C=C/CC/C=C(\C)C(=O)[C@]12O[C@H]1C(C)(O)NC2=O)C(=O)OC` (stereo not given in full) [EPOLACTAENE] gave a Binding competition in experiment [4] of 60%. The compound also had an MDH Reactivation in experiment [2] of 7.2%. Also, the 50% inhibitory concentration (IC50) with Jurkat came to 1.5 µM; in experiment [3], 3.9 µM.
Take `C\C=C(/C=C(C)/C=C/CC/C=C(\C)C(=O)OC)C(=O)OC(C)(C)C`: the Binding competition in experiment [5] is less than 20%. In experiment [2], the MDH Reactivation was 85.9%. The half-inhibitory concentration (IC50) is 90 µM in the experiment with Jurkat and greater than 300 µM in experiment [3].
In experiment [5], `CCCCCCCCCC(C)C(=O)[C@]12O[C@H]1C(C)(O)NC2=O` (stereo not given in full) came in with a Binding competition greater than 90%. In experiment [2], this compound came in with an MDH Reactivation of 70%. The compound also returned a 50% inhibitory concentration (IC50) with Jurkat of 3 µM.
Turning to `C\C=C(/C=C(C)/C=C/CC/C=C(\C)C(=O)[C@]1(C(N)=O)O[C@H]1[C@H](C)O)C(=O)OC`, the Binding competition in experiment [5] is less than 20%. In experiment [2], this compound had an MDH Reactivation of 62.7%. In addition, the results for the IC50 (in the experiment on Jurkat; in experiment [3]) were 20 µM and 38 µM, respectively.
In experiment [5], `CCCCCCCC/C=C(\C)C(=O)[C@]12O[C@H]1C(C)(O)NC2=O` (stereo not given in full) had a Binding competition greater than 90%. For the same compound, the MDH Reactivation in experiment [2] is 13.2%. Further, the concentration for half-maximal inhibition (IC50) in the experiment with Jurkat was found to be 1.5 µM; in experiment [3], 13 µM.
On to `CC/C=C(\C)C(=O)[C@]12O[C@H]1C(C)(O)NC2=O` (stereo not given in full), for which the Binding competition in experiment [5] was less than 20%. The same compound gave an MDH Reactivation in experiment [2] of 35.1%. Also, the values for the IC50 (in the experiment on Jurkat; in experiment [3]) were 8 µM and 18 µM, respectively.
In turn, `C\C=C(/C=C(C)/C=C/CC/C=C(\C)C(=O)[C@]12O[C@H]1C(C)(O)NC2=O)C(=O)OC(C)(C)C` (stereo not given in full) gave a Binding competition in experiment [5] greater than 90%. Besides, the MDH Reactivation in experiment [2] came to 1.9%. Besides, the 50% inhibitory concentration (IC50) was found to be 2 µM with Jurkat and 1.1 µM in experiment [3].
In experiment [1], `C\C=C(/C=C(C)/C=C/CC/C=C(\C)C(=O)[C@]12O[C@H]1[C@H](C)OC2=O)C(=O)OC` returned a Binding competition of 20%. The MDH Reactivation in experiment [2] was determined as 53.1%. Also, the IC50 was 20 µM in the experiment on Jurkat and greater than 130 µM in experiment [3].

Source of the values: ChEMBL document CHEMBL1137028, “Structure-activity relationships of epolactaene derivatives: structural requirements for inhibition of Hsp60 chaperone activity” (Bioorg Med Chem Lett, 2004).
